Screens deposited in PubChem by several laboratories.
PG9 binder: binders of HIV-1 gp120 antibody PG9, primary screen, biochemical, TR-FRET; HIV-1 gp120 / PG9 antibody interaction; inhibition, % at 6.7 µM; 360,000 compounds, 0.43% hits; TR-FRET gp120-PG9 antibody binding; AID 624416, 2012; in the data active = inhibition above about 8.5%
NR2E3 ag-1: inhibitors of NR2E3-RetCOR corepressor binding, primary screen, NR2E3 agonist project, biochemical, TR-FRET, GST-NR2E3, biotin-RetCOR | Photoreceptor-specific nuclear receptor (Homo sapiens), Q9Y5X4 | 1536-well | inhibition of corepressor binding, % at 4.78 µM | 320,000 compounds, 0.12% hits;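 active = percent inhibition above the cutoff of mean plus 3 SD of all tested compounds, set per screening campaign, cut at about 20% in these data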
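Material – GST-tagged NR2E3 plus biotinylated RetCOR corepressor · Quantity – NR2E3 fusion 1.35 nM · Times – 5 h incubation at 4 °C · Medium – pH 7.5 Tris-based buffer · Technique – TR-FRET, Eu(K)-anti-GST donor, streptavidin-D2 acceptor, ex 340, em 617/671 nm · Benchmarks – high control biotin, low control 0.6% DMSO · Format – 1536-well plates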
PKA-R2B act: activators of PKA-R2B holoenzyme, primary screen, biochemical, fluorescence polarization, Cy5-IP20, human. 340,000 compounds, 0.079% hits. AID 504700, 2011. cAMP-dependent protein kinase catalytic subunit beta (Homo sapiens) + cAMP-dependent …. activation, % at 11.4 µM. PKA-R2B holoenzyme dissociation; R2B truncated from residue 108, S112A mutant; 0% DMSO only, 100% 113 µM cGMP;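 active = activation above a cutoff set at the mean over all compounds plus 3 SD, cut at about 18% in these data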;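 note: higher means more holoenzyme dissociation and a rise in polarization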
PKA-R1A activ: activators of PKA-R1A holoenzyme, primary screen, biochemical, fluorescence polarization, Cy5-IP20, bovine R1A, mouse PKAc; PKA-R1A dissociation; scaled: DMSO 0%, 113 µM cGMP 100%; activation, % at 11.4 µM; 340,000 compounds, 0.083% hits;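 active = percent activation above the mean of all tested compounds plus 3 SD, cut at about 19% in these data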;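 note: higher means more PKAc released from R1A so a rise in polarization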
NR2E3 ag-2: NR2E3 agonists in two-hybrid cells, primary screen, cell-based, luminescence, CHO-S, Gal4-NCOR/VP16-NR2E3; Photoreceptor-specific nuclear receptor (Homo sapiens), Q9Y5X4; luciferase; inhibition of corepressor binding, % at 3.98 µM; 360,000 compounds, 0.35% hits; AID 602229, 2012;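 active = inhibition above the mean of all tested compounds plus 3 SD, cut at about 70% in these data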;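 note: higher means lower luciferase signal from less NR2E3 corepressor binding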
Rev-erbA mod: modulators of Rev-erb alpha DNA binding, primary screen, biochemical, FITC-DNA, fluorescence polarization, uHTS; Nuclear receptor subfamily 1 group D member 1 (Homo sapiens), P20393; Rev-erbα–FITC-DNA binding, 90 min; activity, % at 10 µM; 370,000 compounds, 0.79% hits;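 active = activity above about 14%, limit read from the data; passing the limit was not always enough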
Target sequence (P20393 whole entry, looked up): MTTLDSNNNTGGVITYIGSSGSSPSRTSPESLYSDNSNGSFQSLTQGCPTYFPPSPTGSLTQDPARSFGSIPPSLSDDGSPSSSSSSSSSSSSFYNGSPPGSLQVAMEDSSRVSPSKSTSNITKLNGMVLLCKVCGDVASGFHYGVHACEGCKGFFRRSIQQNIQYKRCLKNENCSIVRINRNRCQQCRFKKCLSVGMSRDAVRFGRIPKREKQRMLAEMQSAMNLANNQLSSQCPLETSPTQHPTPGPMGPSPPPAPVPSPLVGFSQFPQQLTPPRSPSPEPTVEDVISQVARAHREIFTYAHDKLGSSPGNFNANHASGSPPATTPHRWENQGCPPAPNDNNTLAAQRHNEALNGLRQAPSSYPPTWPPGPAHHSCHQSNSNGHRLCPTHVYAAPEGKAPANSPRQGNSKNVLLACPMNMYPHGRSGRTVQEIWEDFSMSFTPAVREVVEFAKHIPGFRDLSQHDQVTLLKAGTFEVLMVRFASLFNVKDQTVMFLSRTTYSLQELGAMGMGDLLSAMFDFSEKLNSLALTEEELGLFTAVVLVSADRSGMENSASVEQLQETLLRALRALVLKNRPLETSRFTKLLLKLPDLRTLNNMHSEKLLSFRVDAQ
NR2E3 ag conf: NR2E3 agonist confirmation in cells, cell-based, luminescence, CHO-S two-hybrid | shares compounds with NR2E3 ag-2 | AID 624378, 2012 | inhibition, % at 3.98 µM | CHO-S mammalian two-hybrid NR2E3-NCOR, luciferase luminescence | 2,300 compounds, 51% hits;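 active = average inhibition above a cutoff equal to the mean inhibition of all tested compounds plus one SD, cut at about 70% in these data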
VP16 counter: GAL4-VP16 reporter modulators, confirmation, counter-screen for NR2E3 agonist project, cell-based, luminescence, CHO-S, high throughput; shares compounds with NR2E3 ag-2; CHO-S GAL4-VP16 luciferase reporter; inhibition, % at 3.98 µM; 2,300 compounds, 29% hits; AID 624379, 2012;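 active = mean inhibition above a cutoff equal to the average over all tested compounds plus one standard deviation, cut at about 70% in these data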;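 note: luciferase from a UAS reporter driven by GAL4-VP16 transactivation; higher means less reporter light so more repression of VP16 activity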
Of the large screens only hits and unclear results are named; the others gave an inactive call (follow-up assays come after a bar, where shown). Most compounds without a hit are left out; they make up all but 1.6% or so of the library.

OC[C@@H]1CN(Cc2ccc(-c3ccccc3)cc2)C[C@H](n2cnc3c(NCc4ccncc4)ncnc32)O1	none (no result: NR2E3 ag-1, PKA-R2B act, PKA-R1A activ) | NR2E3 ag conf 74 | VP16 counter inactive
O=C(c1ccc(Cl)c(Cl)c1)N1CCC(Oc2cccnc2)CC1	none (no result: PG9 binder, NR2E3 ag-1, PKA-R2B act, PKA-R1A activ, NR2E3 ag-2)
CCCCN1CN2Cc3cc(OC)ccc3C2CS1(=O)=O (configuration not stated)	none (no result: PG9 binder, NR2E3 ag-1, PKA-R2B act, PKA-R1A activ, NR2E3 ag-2)
Cc1ccc(Cl)cc1N1CCN(C(=O)CN(C2CCCCC2)S(C)(=O)=O)CC1	none | NR2E3 ag conf inactive | VP16 counter inactive
COc1ccc(CNS(=O)(=O)c2ccc3c(c2)CC(C)N3C(=O)C2CC2)cc1 (configuration not stated)	NR2E3 ag-2 95.2 | NR2E3 ag conf 89.3 | VP16 counter 75.2
COc1cccc(NC(=O)Nc2c(-c3ccc(C(F)(F)F)cc3)nc3ncccn23)c1	none (no result: PG9 binder, NR2E3 ag-1, PKA-R2B act, PKA-R1A activ, NR2E3 ag-2)
O=S1(=O)c2c(NCc3ccco3)cccc2Oc2ccccc2CN1Cc1cn(Cc2ccccc2C(F)(F)F)nn1	none (no result: PG9 binder, NR2E3 ag-1, PKA-R2B act, PKA-R1A activ, NR2E3 ag-2)
CCSc1nnc(NC(=O)c2csc3c2CCC(C)C3)s1 (configuration not stated)	none
N#CCC[C@H]1CC[C@]2(CCCN(Cc3ccc(Br)cc3)C2)O1	none (no result: PG9 binder, NR2E3 ag-1, PKA-R2B act, PKA-R1A activ, NR2E3 ag-2)
CSc1ccc(CN(C)C(=O)c2ccc(S(=O)(=O)Nc3ccccc3)cc2)cc1	none | NR2E3 ag conf inactive | VP16 counter inactive
Clc1ccc(-c2nnc(CSc3nnc(-c4cccs4)n3Cc3ccccc3)o2)cc1	NR2E3 ag-2 74.3 | NR2E3 ag conf 87.7 | VP16 counter 74.1
COc1ccc(C=Nn2c(-c3ccc(F)cc3)n[nH]c2=S)cc1OCc1ccccc1	none (no result: PG9 binder, NR2E3 ag-1, PKA-R2B act, PKA-R1A activ, NR2E3 ag-2)
COc1ccc(S[C@]2(C(=O)N(C)C)CC(=O)N(S(=O)(=O)c3ccc(F)cc3)[C@@H]2c2ccc(OC)cc2)cc1	none (no result: PG9 binder, NR2E3 ag-1, PKA-R2B act, PKA-R1A activ, NR2E3 ag-2)
CC(C)CN1C(=O)[C@@]2(CC(=O)N(C)C2c2ccccc2)c2cc(-n3cc(CCCC#N)nn3)ccc21 (some centres not stated)	none (no result: PG9 binder, NR2E3 ag-1, PKA-R2B act, PKA-R1A activ, NR2E3 ag-2)
O=C1NC(c2ccccc2)(c2ccccc2)C(=O)N1COP(=O)(O)O	none (no result: PG9 binder, NR2E3 ag-1, PKA-R2B act, PKA-R1A activ, NR2E3 ag-2)
Cc1ccc(OCC(=O)c2cc(C)n(-c3cc(C)on3)c2C)c([N+](=O)[O-])n1	none (no result: NR2E3 ag-1)
COc1cccc(COc2ccccc2C2Nc3ccc(Br)cc3C(=O)N2NC(=O)c2ccncc2)c1 (configuration not stated)	none | NR2E3 ag conf inactive | VP16 counter inactive
COc1cccc(CNS(=O)(=O)c2ccc3c(c2)CC(C)N3C(=O)C2CC2)c1 (configuration not stated)	none | NR2E3 ag conf inactive | VP16 counter inactive
CSc1ccc(CN(C)C(=O)c2ccc(S(=O)(=O)Nc3c(C)n(C)n(-c4ccccc4)c3=O)cc2)cc1	none (no result: NR2E3 ag-1)
CC(C)(O)c1ccccc1CC[C@@H](SC1(CC(=O)O)CC1)c1cccc(/C=C/c2ccc3ccc(Cl)cc3n2)c1	none (no result: PG9 binder, NR2E3 ag-1, PKA-R2B act, PKA-R1A activ, NR2E3 ag-2)
O=C(NCc1cccnc1)/C(=C/c1ccc(-c2cccc(C(F)(F)F)c2)o1)NC(=O)c1ccccc1	none
Cc1ccc(OCc2cc(C(=O)N3CCC(Oc4cccnc4)CC3)no2)cc1C	NR2E3 ag-2 97 | NR2E3 ag conf 91 | VP16 counter inactive
Cn1c(=S)c2[nH]c(SCC3CCCO3)nc2n(C)c1=O (configuration not stated)	none (no result: NR2E3 ag-1) | NR2E3 ag conf inactive | VP16 counter inactive
